Assays:
[1] = molecular target: T1, Serotonin 3 (5-HT3) receptor (Rattus norvegicus, UniProt P35563+Q9JJ16); experiment: In vitro by displacement of [3H]LY-278584 from 5-hydroxytryptamine 3 receptor on rat entorhinal cortex
T1 sequence (P35563 whole entry): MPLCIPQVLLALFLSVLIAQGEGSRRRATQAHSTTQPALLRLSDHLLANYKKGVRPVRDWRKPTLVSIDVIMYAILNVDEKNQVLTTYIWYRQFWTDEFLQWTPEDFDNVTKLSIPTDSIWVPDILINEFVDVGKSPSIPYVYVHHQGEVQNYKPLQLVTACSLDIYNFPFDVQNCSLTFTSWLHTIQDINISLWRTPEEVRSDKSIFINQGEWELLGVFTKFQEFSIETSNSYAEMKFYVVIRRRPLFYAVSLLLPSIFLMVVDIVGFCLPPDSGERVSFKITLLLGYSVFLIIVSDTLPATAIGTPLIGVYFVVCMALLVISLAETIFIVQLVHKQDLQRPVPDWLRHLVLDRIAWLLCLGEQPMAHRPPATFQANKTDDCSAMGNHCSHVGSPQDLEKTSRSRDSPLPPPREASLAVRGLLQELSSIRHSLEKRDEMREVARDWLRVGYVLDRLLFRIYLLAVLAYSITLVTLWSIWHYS
T1 sequence (Q9JJ16 whole entry): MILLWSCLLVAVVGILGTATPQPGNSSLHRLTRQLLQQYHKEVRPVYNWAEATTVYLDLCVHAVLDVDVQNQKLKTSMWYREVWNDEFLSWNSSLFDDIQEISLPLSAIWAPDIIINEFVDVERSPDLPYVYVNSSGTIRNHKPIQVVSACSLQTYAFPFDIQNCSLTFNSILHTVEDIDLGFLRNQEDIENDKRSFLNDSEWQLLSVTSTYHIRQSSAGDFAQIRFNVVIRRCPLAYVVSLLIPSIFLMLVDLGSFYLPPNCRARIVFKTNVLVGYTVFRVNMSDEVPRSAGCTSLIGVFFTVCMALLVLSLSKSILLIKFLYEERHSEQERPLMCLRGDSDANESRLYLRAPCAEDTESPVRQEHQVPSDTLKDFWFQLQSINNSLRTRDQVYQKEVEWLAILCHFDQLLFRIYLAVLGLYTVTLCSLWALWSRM
Summary of the method: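 Entorhinal cortex membranes from male Wistar rats (220-280 g), 500-600 µg protein, in 50 mM Tris-HCl with 5 mM CaCl2, 0.1% ascorbate and 10 µM pargyline. Nonspecific binding with 10 µM 5-HT. Incubation 30 min at 25 °C. Triplicate, 10-12 concentrations, two experiments. IC50 and Ki calculated.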

[2] = molecular target: 5-hydroxytryptamine receptor 2A (Rattus norvegicus, UniProt P14842); experiment: Binding affinity was evaluated in vitro by displacement of [3H]ketanserin from 5-hydroxytryptamine 2A receptor on rat cortical membrane
5-hydroxytryptamine receptor 2A, sequence (P14842 whole entry): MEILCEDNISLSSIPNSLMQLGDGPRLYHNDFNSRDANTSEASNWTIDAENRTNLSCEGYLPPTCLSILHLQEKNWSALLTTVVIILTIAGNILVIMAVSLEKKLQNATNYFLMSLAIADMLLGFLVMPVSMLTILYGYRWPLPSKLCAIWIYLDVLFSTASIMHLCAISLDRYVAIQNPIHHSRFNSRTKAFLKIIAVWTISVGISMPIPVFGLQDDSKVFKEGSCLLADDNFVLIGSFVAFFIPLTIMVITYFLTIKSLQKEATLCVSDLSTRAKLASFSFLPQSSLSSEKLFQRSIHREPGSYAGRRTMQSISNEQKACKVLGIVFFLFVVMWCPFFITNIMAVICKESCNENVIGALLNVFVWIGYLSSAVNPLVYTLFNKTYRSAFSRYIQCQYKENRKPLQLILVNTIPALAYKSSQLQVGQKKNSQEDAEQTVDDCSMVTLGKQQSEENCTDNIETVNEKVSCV
Summary of the method: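 Prefrontal cortex membranes from adult male Wistar rats (220-280 g), final dilution 1:60 wt/vol in 50 mM Tris-HCl. Displacer added in Tris-HCl with 10% ethanol. [3H]ketanserin at 0.8 nM final. Nonspecific binding with 1 µM methysergide. Triplicate competition, 10-12 displacer concentrations, two separate experiments. Filtration and scintillation counting. IC50 and Ki calculated.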

D(2) dopamine receptor = D(2) dopamine receptor (Rattus norvegicus, UniProt P61169); experiment: In vitro by displacement of [3H]raclopride from Dopamine receptor D2 on rat striatal membrane; parameters: species or system Striatum
D(2) dopamine receptor, sequence (P61169 whole entry): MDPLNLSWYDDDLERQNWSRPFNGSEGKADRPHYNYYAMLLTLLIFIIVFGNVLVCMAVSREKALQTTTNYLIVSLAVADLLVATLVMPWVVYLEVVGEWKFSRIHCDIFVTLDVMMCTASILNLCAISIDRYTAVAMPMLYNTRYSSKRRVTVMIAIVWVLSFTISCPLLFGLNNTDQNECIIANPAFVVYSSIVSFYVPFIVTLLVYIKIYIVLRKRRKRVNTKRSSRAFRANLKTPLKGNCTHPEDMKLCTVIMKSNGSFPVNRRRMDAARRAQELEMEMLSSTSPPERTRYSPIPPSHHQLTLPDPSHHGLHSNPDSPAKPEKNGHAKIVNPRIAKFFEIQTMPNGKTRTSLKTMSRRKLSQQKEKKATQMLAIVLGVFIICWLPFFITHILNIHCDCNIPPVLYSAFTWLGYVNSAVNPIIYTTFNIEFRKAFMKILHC

[3] = molecular target: T2, 5-hydroxytryptamine receptor 1A (Rattus norvegicus, UniProt P19327); experiment: In vitro by displacement of [3H]8-OH-DPAT from 5-hydroxytryptamine 1A receptor on rat cortical membrane
T2 sequence (P19327 whole entry): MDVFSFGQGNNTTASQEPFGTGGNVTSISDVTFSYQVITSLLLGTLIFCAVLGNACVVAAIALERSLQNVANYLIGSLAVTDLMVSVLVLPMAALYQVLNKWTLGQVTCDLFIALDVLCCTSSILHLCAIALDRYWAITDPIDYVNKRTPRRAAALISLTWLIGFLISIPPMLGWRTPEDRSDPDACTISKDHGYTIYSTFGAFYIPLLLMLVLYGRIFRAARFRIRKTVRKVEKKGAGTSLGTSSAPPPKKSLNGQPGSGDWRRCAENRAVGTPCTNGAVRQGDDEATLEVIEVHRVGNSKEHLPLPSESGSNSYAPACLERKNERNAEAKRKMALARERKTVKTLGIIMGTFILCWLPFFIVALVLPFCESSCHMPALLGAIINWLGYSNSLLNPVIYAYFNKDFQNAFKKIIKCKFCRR
Summary of the method: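 Cerebral cortex membranes from adult male Wistar rats (220-280 g) in 50 mM Tris-HCl with 4 mM CaCl2, 0.1% ascorbate and 10 µM pargyline. [3H]8-OH-DPAT at 1.5 nM final. Nonspecific binding with 10 µM 5-HT. Incubation 30 min at 37 °C. Triplicate, 10-12 concentrations, two experiments. IC50 and Ki calculated.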

Rattus norvegicus = experiment: In vivo effective dose against Bezold-Jarisch reflex evoked by 5-HT in urethane-anesthetized rats; format: functional
Summary of the method: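 Bradycardia induced by iv bolus of 5-HT 30 µg/kg. Antagonist or saline given iv (1 mL/kg) after recovery, and 5-HT challenge repeated 5 min later. Heart rate taken from the carotid pressure signal. ED50 in µg/kg iv by linear regression from 3-5 doses, 4-5 rats per dose.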

[4] = molecular target: 5-hydroxytryptamine receptor 4 (Cavia porcellus, UniProt O70528); experiment: In vitro by displacement of [3H]GR-113808 from 5-hydroxytryptamine 4 receptor on guinea pig striatal membrane; parameters: species or system Striatum
5-hydroxytryptamine receptor 4, sequence (O70528 whole entry): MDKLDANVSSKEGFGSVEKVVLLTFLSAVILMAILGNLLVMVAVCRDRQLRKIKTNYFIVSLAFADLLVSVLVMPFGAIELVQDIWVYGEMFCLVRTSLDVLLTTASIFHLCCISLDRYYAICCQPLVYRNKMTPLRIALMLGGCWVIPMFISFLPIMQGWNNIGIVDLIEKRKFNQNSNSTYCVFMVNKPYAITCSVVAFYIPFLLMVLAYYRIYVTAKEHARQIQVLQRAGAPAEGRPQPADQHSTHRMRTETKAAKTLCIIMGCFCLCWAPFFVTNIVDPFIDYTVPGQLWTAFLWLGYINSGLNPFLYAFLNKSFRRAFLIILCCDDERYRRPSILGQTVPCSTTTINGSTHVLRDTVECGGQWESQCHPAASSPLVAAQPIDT
Summary of the method: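 Striatal membranes from male Dunkin-Hartley guinea pigs (350-400 g) in 50 mM Hepes pH 7.4, 800-900 µg protein. Nonspecific binding with 10 µM 5-HT. Incubation 30 min at 25 °C, then filtration and scintillation counting. Triplicate, 10-12 concentrations, two experiments. IC50 and Ki calculated.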

Row | Structure (SMILES) | Ki [2] [nM] | Ki [3] [nM] | Ki [1] [nM] | Ki (D(2) dopamine receptor) [nM] | ED50 (Rattus norvegicus) [µg/kg] | Ki [4] [nM]
1 | Cn1c(N2CCNCC2)nc2ccccc21 | > 1000 | > 1000 | 50.1 | > 1000 | 5.3 | > 1000
2 | COc1cccc2nc(N3CCNCC3)n(Cc3ccccc3)c12 | > 1000 | > 1000 |  |  |  | 
3 | CCCn1c(N2CCNCC2)nc2ccccc21 | > 1000 | > 1000 |  |  |  | 
4 | Oc1ccc2nc(N3CCNCC3)n(Cc3ccccc3)c2c1 | > 1000 | > 1000 |  |  |  | 
5 | Cc1cc2nc(N3CCNCC3)n(Cc3ccccc3)c2cc1C | > 1000 | > 1000 |  |  |  | 
6 | O=C(OCCN1CCCCC1)c1c[nH]c2ccccc12 |  |  |  |  |  | 1
7 | COc1cccc2c1nc(N1CCNCC1)n2Cc1ccccc1 | > 1000 | > 1000 |  |  |  | 
8 | Clc1cc2nc(N3CCNCC3)n(Cc3ccccc3)c2cc1Cl | > 1000 | > 1000 |  |  |  | 
9 | CN1[C@@H]2CC[C@H]1C[C@@H](OC(=O)c1c[nH]c3ccccc13)C2 [TROPISETRON] |  |  | 1.58 |  | 1.7 | 
10 | c1ccc2c(c1)nc(N1CCNCC1)n2C1CC1 | > 1000 | > 1000 |  |  |  | 
11 | CCn1c(N2CCNCC2)nc2ccccc21 | > 1000 | > 1000 |  |  |  | 
12 | c1ccc(Cn2c(N3CCNCC3)nc3ccccc32)cc1 [LERISETRON] | > 1000 | > 1000 |  |  | 2 | 

Second part, led by results:

Row | Ki [2] [nM] | Ki [3] [nM] | Structure (SMILES) | Ki [1] [nM] | Ki (D(2) dopamine receptor) [nM] | ED50 (Rattus norvegicus) [µg/kg] | Ki [4] [nM]
13 | > 1000 | > 1000 | COc1ccc2nc(N3CCNCC3)n(Cc3ccccc3)c2c1 |  |  |  | 
14 | > 1000 | > 1000 | COc1ccc2c(c1)nc(N1CCNCC1)n2Cc1ccccc1 |  |  |  | 
15 | > 1000 | > 1000 | Oc1ccc2c(c1)nc(N1CCNCC1)n2Cc1ccccc1 |  |  |  | 
16 | > 1000 | > 1000 | Clc1ccc2c(c1)nc(N1CCNCC1)n2Cc1ccccc1 |  |  |  | 
17 | > 1000 | > 1000 | Fc1ccc2c(c1)nc(N1CCNCC1)n2Cc1ccccc1 |  |  |  | 
18 | > 1000 | > 1000 | Cc1ccc2c(c1)nc(N1CCNCC1)n2Cc1ccccc1 |  |  |  | 
